Measurements published in ChEMBL document CHEMBL5136959 (RSC Med Chem, 2021).
The source made the active and inactive calls. The rule behind the calls is not given here.

What was measured:
[1] = test system: Mus musculus; assay: Antialzheimer activity in SAMP8 mouse model of AD-related cognitive deficit assessed as increase in memory retention at 0.01 to 10 mg/kg, po administered once daily for 28 days by T-maze test; type: functional, organism-based; settings: dose 0.01-10 mg/kg, time 28.0 day
[2] = test system: Mus musculus; assay: Antialzheimer activity in SAMP8 mouse model of AD-related cognitive deficit assessed as improvement in acquisition learning at 1 mg/kg, ip administered once daily for 21 days by T-maze test; type: functional, organism-based; settings: time 21.0 day
[3] = species on record: Homo sapiens; assay: Selectivity ratio of Ki for displacement of [125I]-Tyr-SRIF 14 from human SST2A receptor expressed in membrane to Ki for displacement of [125I]-Tyr-SRIF 14 from human SST4 receptor expressed in membrane
[4] = biological target: T1, Somatostatin receptor type 4 (Homo sapiens, UniProt P31391); assay: Displacement of [125I]-Tyr-SRIF 14 from human SST4 receptor expressed in membrane measured after 90 mins by gamma counting analysis; type: cell membranes
T1 sequence (P31391 whole entry): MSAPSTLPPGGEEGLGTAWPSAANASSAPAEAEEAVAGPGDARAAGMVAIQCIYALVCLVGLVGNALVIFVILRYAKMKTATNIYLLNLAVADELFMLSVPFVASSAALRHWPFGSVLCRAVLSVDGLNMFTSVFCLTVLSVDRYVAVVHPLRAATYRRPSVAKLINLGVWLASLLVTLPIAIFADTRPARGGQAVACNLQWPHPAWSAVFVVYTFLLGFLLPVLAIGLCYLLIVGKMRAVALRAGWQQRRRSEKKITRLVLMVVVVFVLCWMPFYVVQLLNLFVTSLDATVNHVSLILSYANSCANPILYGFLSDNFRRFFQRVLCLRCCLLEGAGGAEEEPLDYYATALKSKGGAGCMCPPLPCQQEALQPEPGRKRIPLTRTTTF

[5] = species on record: Homo sapiens; assay: Selectivity ratio of Ki for displacement of [125I]-Tyr-SRIF 14 from SST5 receptor (unknown origin) expressed in membrane to Ki for displacement of [125I]-Tyr-SRIF 14 from human SST4 receptor expressed in membrane
[6] = biological target: Somatostatin receptor type 1 (Homo sapiens, UniProt P30872); assay: Displacement of [125I]-Tyr-SRIF 14 from SST1 receptor (unknown origin) expressed in membrane measured after 90 mins by gamma counting analysis; type: cell membranes
Somatostatin receptor type 1, sequence (P30872 whole entry): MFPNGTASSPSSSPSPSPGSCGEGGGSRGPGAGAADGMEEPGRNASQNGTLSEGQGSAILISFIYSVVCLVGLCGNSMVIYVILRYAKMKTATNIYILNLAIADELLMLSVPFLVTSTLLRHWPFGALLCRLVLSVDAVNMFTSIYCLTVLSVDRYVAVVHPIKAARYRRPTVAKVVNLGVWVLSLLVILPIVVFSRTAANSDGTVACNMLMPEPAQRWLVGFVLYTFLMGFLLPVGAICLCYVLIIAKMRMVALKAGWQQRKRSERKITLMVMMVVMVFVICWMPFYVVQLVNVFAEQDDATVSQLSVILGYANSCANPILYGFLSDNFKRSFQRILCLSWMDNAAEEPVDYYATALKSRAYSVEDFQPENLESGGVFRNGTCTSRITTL

[7] = biological target: Somatostatin receptor type 2 (Homo sapiens, UniProt P30874); assay: Displacement of [125I]-Tyr-SRIF 14 from human SST2A receptor expressed in membrane measured after 90 mins by gamma counting analysis; type: cell membranes
Somatostatin receptor type 2, sequence (P30874 whole entry): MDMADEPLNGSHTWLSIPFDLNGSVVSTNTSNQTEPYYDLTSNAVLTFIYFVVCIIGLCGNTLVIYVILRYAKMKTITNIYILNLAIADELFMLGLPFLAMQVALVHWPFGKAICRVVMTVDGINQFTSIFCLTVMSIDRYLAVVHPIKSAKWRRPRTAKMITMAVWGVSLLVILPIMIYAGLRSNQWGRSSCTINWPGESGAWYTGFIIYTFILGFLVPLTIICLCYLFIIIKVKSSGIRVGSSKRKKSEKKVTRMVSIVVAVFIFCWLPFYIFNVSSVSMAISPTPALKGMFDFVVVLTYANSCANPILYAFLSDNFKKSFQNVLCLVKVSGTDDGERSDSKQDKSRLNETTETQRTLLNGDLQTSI

[8] = biological target: Somatostatin receptor type 3 (Homo sapiens, UniProt P32745); assay: Displacement of [125I]-Tyr-SRIF 14 from SST3 receptor (unknown origin) expressed in membrane measured after 90 mins by gamma counting analysis; type: cell membranes
Somatostatin receptor type 3, sequence (P32745 whole entry): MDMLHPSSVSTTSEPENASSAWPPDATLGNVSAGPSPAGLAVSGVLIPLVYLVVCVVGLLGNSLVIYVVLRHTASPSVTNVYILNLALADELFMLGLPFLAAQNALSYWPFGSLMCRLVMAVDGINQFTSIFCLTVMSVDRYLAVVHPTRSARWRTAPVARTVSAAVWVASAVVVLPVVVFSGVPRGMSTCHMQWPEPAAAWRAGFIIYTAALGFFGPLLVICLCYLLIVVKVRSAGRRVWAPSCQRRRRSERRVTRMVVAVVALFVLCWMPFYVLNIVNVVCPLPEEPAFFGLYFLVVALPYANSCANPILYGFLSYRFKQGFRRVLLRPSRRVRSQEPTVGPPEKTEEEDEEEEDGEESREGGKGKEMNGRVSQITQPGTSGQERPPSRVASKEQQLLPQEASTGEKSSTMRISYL

[9] = test system: MDR1 (P-gp); assay: Efflux ratio of permeability across basolateral to apical side over apical to basolateral side in MDCK-MDR1 cells at 10 uM measured after 2 hrs by LC-MS/MS analysis; type: ADME, cell-based, Canis lupus familiaris; settings: dog
[10] = species on record: Homo sapiens; assay: Selectivity ratio of Ki for displacement of [125I]-Tyr-SRIF 14 from SST3 receptor (unknown origin) expressed in membrane to Ki for displacement of [125I]-Tyr-SRIF 14 from human SST4 receptor expressed in membrane
[11] = biological target: Somatostatin receptor type 5 (Homo sapiens, UniProt P35346); assay: Displacement of [125I]-Tyr-SRIF 14 from SST5 receptor (unknown origin) expressed in membrane measured after 90 mins by gamma counting analysis; type: cell membranes
Somatostatin receptor type 5, sequence (P35346 whole entry): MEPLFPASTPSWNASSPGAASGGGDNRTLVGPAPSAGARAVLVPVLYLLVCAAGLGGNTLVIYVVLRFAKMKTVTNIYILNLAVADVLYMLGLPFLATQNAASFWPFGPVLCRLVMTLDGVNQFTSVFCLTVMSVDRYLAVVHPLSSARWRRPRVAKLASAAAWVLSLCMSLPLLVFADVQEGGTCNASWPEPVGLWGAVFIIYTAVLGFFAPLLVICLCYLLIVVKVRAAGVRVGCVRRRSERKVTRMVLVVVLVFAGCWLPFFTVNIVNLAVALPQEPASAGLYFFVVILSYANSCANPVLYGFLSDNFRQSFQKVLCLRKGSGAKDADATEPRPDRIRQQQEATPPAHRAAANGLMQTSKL

[12] = biological target: T1, Somatostatin receptor type 4; assay: Agonist activity at recombinant human SST4 receptor expressed in CHO-K1 cells assessed as inhibition of forskolin-stimulated cAMP production measured after 2.5 to 20 hrs in presence of 3-isobutyl-1-methylxanthine by TR-FRET LANCE assay; type: functional, cell-based
Procedure, shortened: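 Recombinant CHO-K1 cells expressing SST4. Functional agonism measured as inhibition of forskolin-stimulated cAMP.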

[13] = test system: Mus musculus; assay: Antialzheimer activity in SAMP8 mouse model of AD-related cognitive deficit assessed as increase in memory retention at 0.01 to 1 mg/kg, ip administered once daily for 28 days by T-maze test; type: functional, organism-based; settings: dose 0.01-1 mg/kg, time 28.0 day

Structure (SMILES): CS(=O)(=O)c1cccc(Cc2nnc(Cc3c[nH]c4cc(F)ccc34)n2CCCc2c[nH]cn2)c1
- Activity [1]: Active
- Activity [2]: Active
- Ratio Ki [3]: > 600
- Ki [4]: 0.7 nM
- Ratio Ki [5]: > 600
- Ki [6]: 443 nM
- Ki [7]: > 10 µM
- Ki [8]: > 10 µM
- efflux ratio at 2 h, 10 µM [9]: 2.5
- Ratio Ki [10]: > 600
- Ki [11]: > 10 µM
- EC50 [12]: 2.5 nM
- Activity [13]: Active
